In ChEMBL document CHEMBL1134541, “Potent and selective carboxylic acid-based inhibitors of matrix metalloproteinases” (J Med Chem, 2001):
≈ marks a conversion by molar mass, not a printed value.

Experiments:
Neutrophil collagenase = Neutrophil collagenase (Homo sapiens, UniProt P22894); test: Inhibitory activity against matrix metalloprotease-8
[1] = molecular target: 72 kDa type IV collagenase (Homo sapiens, UniProt P08253); test: In vitro inhibitory activity against matrix metalloprotease-2
Stromelysin-1 [2] = molecular target: T1, Stromelysin-1 (Homo sapiens, UniProt P08254); test: (§1) In vitro inhibitory activity against matrix metalloprotease-3
T1 sequence (P08254 whole entry): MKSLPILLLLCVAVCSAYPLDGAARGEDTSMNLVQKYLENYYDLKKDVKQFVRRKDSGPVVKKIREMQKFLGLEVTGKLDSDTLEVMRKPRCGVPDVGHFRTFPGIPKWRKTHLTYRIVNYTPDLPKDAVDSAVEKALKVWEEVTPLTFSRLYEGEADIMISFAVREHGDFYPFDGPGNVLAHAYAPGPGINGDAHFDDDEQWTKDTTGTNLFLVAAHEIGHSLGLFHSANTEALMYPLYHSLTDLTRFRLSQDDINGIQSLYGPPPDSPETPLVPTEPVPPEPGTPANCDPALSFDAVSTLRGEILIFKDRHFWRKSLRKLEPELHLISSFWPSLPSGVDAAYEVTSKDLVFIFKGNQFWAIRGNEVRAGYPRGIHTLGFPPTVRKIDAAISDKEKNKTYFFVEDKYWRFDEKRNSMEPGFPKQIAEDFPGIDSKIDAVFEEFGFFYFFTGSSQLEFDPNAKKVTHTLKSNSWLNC

Interstitial collagenase [3] = molecular target: T2, Interstitial collagenase (Homo sapiens, UniProt P03956); test: (§2) In vitro inhibitory activity against matrix metalloprotease-1
T2 sequence (P03956 whole entry): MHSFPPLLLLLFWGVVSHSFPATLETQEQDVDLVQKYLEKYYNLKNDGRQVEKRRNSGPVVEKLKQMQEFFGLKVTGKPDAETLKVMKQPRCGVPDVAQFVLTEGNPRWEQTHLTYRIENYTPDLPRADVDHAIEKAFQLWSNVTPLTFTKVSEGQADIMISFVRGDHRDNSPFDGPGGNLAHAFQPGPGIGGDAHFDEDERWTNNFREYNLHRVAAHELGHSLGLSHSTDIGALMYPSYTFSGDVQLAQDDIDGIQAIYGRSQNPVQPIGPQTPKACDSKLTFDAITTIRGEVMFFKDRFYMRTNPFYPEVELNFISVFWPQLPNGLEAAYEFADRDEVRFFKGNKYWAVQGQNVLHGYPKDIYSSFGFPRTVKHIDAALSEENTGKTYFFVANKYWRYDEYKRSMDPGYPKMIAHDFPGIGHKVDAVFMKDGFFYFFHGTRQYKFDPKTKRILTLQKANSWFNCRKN

Collagenase 3 = Collagenase 3 (Homo sapiens, UniProt P45452); test: In vitro inhibitory activity against matrix metalloprotease-13
[4] = molecular target: Matrix metalloproteinase-9 (Homo sapiens, UniProt P14780); test: In vitro inhibition of human matrix metalloprotease-9
Sequence of Matrix metalloproteinase-9 (P14780 whole entry): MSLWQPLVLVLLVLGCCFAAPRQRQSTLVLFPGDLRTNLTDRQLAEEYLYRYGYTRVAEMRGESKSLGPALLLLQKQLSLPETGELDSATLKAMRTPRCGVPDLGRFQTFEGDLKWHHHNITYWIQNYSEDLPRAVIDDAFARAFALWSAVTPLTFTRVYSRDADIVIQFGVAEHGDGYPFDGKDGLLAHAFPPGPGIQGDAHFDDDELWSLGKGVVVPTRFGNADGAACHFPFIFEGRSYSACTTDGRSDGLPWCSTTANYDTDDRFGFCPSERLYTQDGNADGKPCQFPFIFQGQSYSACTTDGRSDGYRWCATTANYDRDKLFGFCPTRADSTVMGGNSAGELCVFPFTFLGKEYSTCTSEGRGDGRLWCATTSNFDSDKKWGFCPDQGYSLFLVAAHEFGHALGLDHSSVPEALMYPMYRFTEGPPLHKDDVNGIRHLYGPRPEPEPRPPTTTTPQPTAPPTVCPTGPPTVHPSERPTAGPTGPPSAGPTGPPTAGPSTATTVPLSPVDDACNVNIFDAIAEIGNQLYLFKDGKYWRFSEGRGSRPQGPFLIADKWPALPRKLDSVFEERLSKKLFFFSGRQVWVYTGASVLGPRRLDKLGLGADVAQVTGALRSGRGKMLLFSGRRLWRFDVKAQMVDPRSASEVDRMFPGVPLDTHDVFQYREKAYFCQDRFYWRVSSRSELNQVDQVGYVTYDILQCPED
Summary of the method: (§3)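 Inhibition of each enzyme (MMP-1 collagenase-1, MMP-2 gelatinase A, MMP-3 stromelysin, MMP-7 matrilysin, MMP-8 collagenase-2, MMP-9 gelatinase B) was measured at pH 7.4 and reported as binding values. Compounds were tested as racemic mixtures. Standard deviations were under 30% of the mean values.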

Matrilysin = molecular target: T3, Matrilysin (Homo sapiens, UniProt P09237); test: Inhibitory activity against matrix metalloprotease-7; summary of the method: as §3
T3 sequence (P09237 whole entry): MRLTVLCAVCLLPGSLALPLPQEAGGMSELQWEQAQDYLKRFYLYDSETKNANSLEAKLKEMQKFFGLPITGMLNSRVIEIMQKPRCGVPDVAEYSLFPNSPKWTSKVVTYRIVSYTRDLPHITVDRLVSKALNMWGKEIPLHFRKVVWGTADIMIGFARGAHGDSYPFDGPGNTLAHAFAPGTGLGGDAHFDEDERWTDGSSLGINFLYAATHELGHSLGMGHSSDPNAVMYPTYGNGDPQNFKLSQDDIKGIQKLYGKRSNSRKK

Stromelysin-1 [5] = molecular target: T1, Stromelysin-1; test: as §1; summary of the method: as §3; remark: listed apart in the source
Interstitial collagenase [6] = molecular target: T2, Interstitial collagenase; test: as §2; summary of the method: as §3; remark: listed apart in the source

Sequence of 72 kDa type IV collagenase (P08253 whole entry): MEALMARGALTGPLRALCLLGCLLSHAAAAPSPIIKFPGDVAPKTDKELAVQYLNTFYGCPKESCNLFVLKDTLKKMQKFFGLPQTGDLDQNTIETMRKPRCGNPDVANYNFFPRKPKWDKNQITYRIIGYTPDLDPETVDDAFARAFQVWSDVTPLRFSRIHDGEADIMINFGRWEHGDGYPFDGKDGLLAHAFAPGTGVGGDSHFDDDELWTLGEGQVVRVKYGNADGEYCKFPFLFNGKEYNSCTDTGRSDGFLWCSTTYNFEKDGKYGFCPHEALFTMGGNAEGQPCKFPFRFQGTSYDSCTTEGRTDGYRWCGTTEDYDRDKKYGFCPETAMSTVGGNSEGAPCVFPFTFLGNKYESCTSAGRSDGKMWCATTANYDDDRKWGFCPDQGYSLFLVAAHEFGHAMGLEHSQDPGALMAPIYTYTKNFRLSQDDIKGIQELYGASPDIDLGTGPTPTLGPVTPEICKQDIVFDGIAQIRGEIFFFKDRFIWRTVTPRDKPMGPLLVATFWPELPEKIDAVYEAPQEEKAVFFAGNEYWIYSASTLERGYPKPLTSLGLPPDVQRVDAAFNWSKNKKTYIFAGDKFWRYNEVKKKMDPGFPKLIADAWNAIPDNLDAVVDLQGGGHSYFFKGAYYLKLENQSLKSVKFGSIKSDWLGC
Sequence of Neutrophil collagenase (P22894 whole entry): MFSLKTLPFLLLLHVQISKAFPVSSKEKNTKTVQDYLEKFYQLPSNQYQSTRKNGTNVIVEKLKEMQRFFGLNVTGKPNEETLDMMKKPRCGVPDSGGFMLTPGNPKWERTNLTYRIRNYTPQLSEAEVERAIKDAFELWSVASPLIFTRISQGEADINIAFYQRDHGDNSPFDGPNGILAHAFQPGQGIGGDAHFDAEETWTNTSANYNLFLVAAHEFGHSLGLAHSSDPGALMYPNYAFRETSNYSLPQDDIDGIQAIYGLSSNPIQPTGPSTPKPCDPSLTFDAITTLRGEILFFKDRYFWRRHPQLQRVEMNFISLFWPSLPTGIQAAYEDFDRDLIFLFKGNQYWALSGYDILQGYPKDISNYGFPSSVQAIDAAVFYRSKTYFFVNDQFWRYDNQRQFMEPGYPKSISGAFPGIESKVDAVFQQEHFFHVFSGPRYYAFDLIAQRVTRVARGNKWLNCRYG

Row | IC50 [1] [nM] | IC50 (Interstitial collagenase [3]) [nM] | IC50 [4] [nM] | IC50 (Matrilysin) [nM] | IC50 (Stromelysin-1 [5]) [nM] | IC50 (Interstitial collagenase [6]) [nM] | SMILES | IC50 (Neutrophil collagenase) [nM] | IC50 (Stromelysin-1 [2]) [nM] | IC50 (Collagenase 3) [nM] | solubility (physchem) [µg/mL]
1 | 1 | 2760 | 94.9 | 9870 | – | – | CCOC(=O)N1CCC(C(NS(=O)(=O)c2ccc(-c3ccc(OC)cc3)cc2)C(=O)O)CC1 (centres undefined) | – | 162 | – | –
2 | 12.5 | – | 553 | > 10000 | – | – | COc1ccc(-c2ccc(S(=O)(=O)NC(CC#Cc3ccccc3)C(=O)O)cc2)cc1 (centres undefined) | 9.4 | – | – | –
3 | – | 1420 | 5.4 | 2590 | – | – | COc1ccc(-c2ccc(S(=O)(=O)NC(C(=O)O)C3CCN(C(=O)OC(C)(C)C)CC3)cc2)cc1 (centres undefined) | – | 56.4 | – | –
4 | – | 3490 | 71.5 | 8510 | – | – | COc1ccc(-c2ccc(S(=O)(=O)N[C@H](C(=O)O)C3CCN(C(=O)OC(C)(C)C)CC3)cc2)cc1 | – | 345 | – | –
5 | – | 1370 | 6.6 | 3660 | – | – | COc1ccc(-c2ccc(S(=O)(=O)N[C@@H](C(=O)O)C3CCN(C(=O)OC(C)(C)C)CC3)cc2)cc1 | – | 33.7 | – | –
6 | 3.2 | 4900 | 137 | 4370 | – | – | COc1ccc(-c2ccc(S(=O)(=O)NC(C(=O)O)C3CCN(C(=O)CC(C)C)CC3)cc2)cc1 (centres undefined) | – | 739 | – | –
7 | 0.9 | 1850 | 13.9 | 3950 | – | – | COCCOC(=O)N1CCC(C(C(=O)O)N(C)S(=O)(=O)c2ccc(-c3ccc(OC)cc3)cc2)CC1 (centres undefined) | – | 69.6 | – | –
8 | 53 | 3890 | 1760 | 4240 | 4840 | – | COc1ccc(-c2ccc(S(=O)(=O)NC(C(=O)O)C3CCNCC3)cc2)cc1 (centres undefined) | 30.2 | – | 264 | –
9 | 6.6 | – | 747 | > 10000 | – | 8710 | COc1ccc(-c2ccc(S(=O)(=O)N[C@H](C(=O)O)C(C)C)cc2)cc1 | 10.6 | 1890 | 24.2 | –
10 | 1.1 | 1760 | 50.8 | 8570 | – | – | COc1ccc(-c2ccc(S(=O)(=O)NC(C(=O)O)C3CCN(C(=O)N4CCOCC4)CC3)cc2)cc1 (centres undefined) | – | 221 | – | –
11 | 2.8 | 5210 | 177 | 5650 | – | – | COC(=O)N1CCC(C(NS(=O)(=O)c2ccc(-c3ccc(OC)cc3)cc2)C(=O)O)CC1 (centres undefined) | – | 657 | – | –
12 | 91.3 | > 10000 | 3110 | > 10000 | – | – | O=C(CC(CSc1ccccc1)C(=O)O)c1ccc(-c2ccc(Cl)cc2)cc1 (centres undefined) | 303 | – | 1570 | –

Row | SMILES | IC50 [1] [nM] | IC50 (Interstitial collagenase [3]) [nM] | IC50 [4] [nM] | IC50 (Matrilysin) [nM] | IC50 (Stromelysin-1 [5]) [nM] | IC50 (Interstitial collagenase [6]) [nM] | IC50 (Neutrophil collagenase) [nM] | IC50 (Stromelysin-1 [2]) [nM] | IC50 (Collagenase 3) [nM] | solubility (physchem) [µg/mL]
13 | COCCOC(=O)N1CCC(C(NS(=O)(=O)c2ccc(-c3ccccc3)cc2)C(=O)O)CC1 (centres undefined) | 24.2 | 6050 | 415 | > 10000 | – | – | 44.8 | 418 | 55.3 | –
14 | COc1ccc(-c2ccc(S(=O)(=O)NC(C(=O)O)C3CCN(C(=O)OC(C)C)CC3)cc2)cc1 (centres undefined) | < 0.4 | 1400 | 11.7 | 1740 | – | – | 1.5 | 41.8 | 1 | 130 (≈ 0.265 mM)
15 | COCCOC(=O)N1CCC(C(C(=O)O)N(Cc2ccccn2)S(=O)(=O)c2ccc(-c3ccc(OC)cc3)cc2)CC1 (centres undefined) | 1 | 3310 | 18.7 | 3640 | – | – | 3.2 | 86.1 | 3 | –
16 | COCCOC(=O)N1CCC(C(NS(=O)(=O)c2ccc(-c3ccc(SC)cc3)cc2)C(=O)O)CC1 (centres undefined) | 0.4 | 1080 | 7.3 | 1020 | – | – | 1.8 | 40.6 | 1 | 3500 (≈ 6.7 mM)
17 | CCCCOc1ccc(S(=O)(=O)NC(C(=O)O)C2CCN(C(=O)OCCOC)CC2)cc1 (centres undefined) | 549 | > 10000 | 2990 | > 10000 | – | – | 294 | 678 | 791 | –
18 | COCCOC(=O)N1CCC(C(NS(=O)(=O)c2ccc(-c3ccc(OC)cc3)cc2)C(=O)O)CC1 (stereo in doubt; 14i) | – | – | < 0.4 | – | – | – | 0.5 | 13.8 | 0.4 | –
19 | COCCOC(=O)N1CCC(C(NS(=O)(=O)c2ccc(-c3ccc(OC)cc3)cc2)C(=O)O)CC1 (stereo in doubt; 13g) | 0.8 | – | 55 | 4110 | – | – | 3.4 | 133 | 3.5 | 8070 (≈ 15.9 mM)
20 | COCCOC(=O)N1CCC(C(NS(=O)(=O)c2ccc(Oc3ccccc3)cc2)C(=O)O)CC1 (centres undefined) | 58.1 | > 10000 | 597 | > 10000 | – | – | 25.8 | 399 | 140 | –
21 | COCCOC(=O)N1CCC(C(C(=O)O)N(CCOC)S(=O)(=O)c2ccc(-c3ccc(OC)cc3)cc2)CC1 (centres undefined) | 0.6 | 1220 | 9.1 | 2650 | – | – | 2.4 | 45.5 | 1 | 11100 (≈ 19.6 mM)
